What was measured:
HepG2 = test: Cytotoxicity against human HepG2 cells after 48 hrs by MTT assay; type: functional, cell-based; conditions: HepG2, 48 h
Procedure, shortened: (§1)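 MTT assay on cells grown in DMEM with 10% FBS and split at 70-80% confluence by trypsinization. Seeded 1×10^4 cells/well, attached 24 h at 37 °C. Compounds came from 10 mM DMSO stocks diluted in medium to a concentration series, with 0.1% DMSO as negative control. Cells were exposed for 48 h at 37 °C, then given MTT for 4 h. Formazan was dissolved in DMSO and read at 570 nm. IC50 was fitted from % inhibition versus control, mean of three independent experiments.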

A549 [1] = test: Cytotoxicity against human A549 cells after 48 hrs by MTT assay; type: functional, cell-based; conditions: A549, 48 h; procedure, shortened: as §1
MDA-MB-231 [2] = test: Cytotoxicity against human MDA-MB-231 cells after 48 hrs by MTT assay; type: functional, cell-based; conditions: MDA-MB-231, 48 h; procedure, shortened: as §1
MCF7 = test: Cytotoxicity against human MCF7 cells after 48 hrs by MTT assay; type: functional, cell-based; conditions: MCF7, 48 h; procedure, shortened: as §1
MDA-MB-231 [3] = test: Induction of cell cycle arrest in human MDA-MB-231 cells assessed as accumulation at subG1 phase at 80 uM after 48 hrs by propidium iodide staining based FACS analysis (reference value: 1.69%); type: functional
A549 [4] = test: Cytotoxicity against human A549 cells after 48 hrs by MTT assay relative to fluorouracil; type: functional
MDA-MB-231 [5] = test: Induction of cell cycle arrest in human MDA-MB-231 cells assessed as accumulation at S phase at 40 uM after 48 hrs by propidium iodide staining based FACS analysis (reference value: 42.22%); type: functional
MDA-MB-231 [6] = test: Cytotoxicity against human MDA-MB-231 cells after 48 hrs by MTT assay relative to fluorouracil; type: functional
MDA-MB-231 [7] = test: Induction of cell cycle arrest in human MDA-MB-231 cells assessed as accumulation at G0/G1 phase at 40 uM after 48 hrs by propidium iodide staining based FACS analysis (reference value: 37.97%); type: functional
MDA-MB-231 [8] = test: Induction of cell cycle arrest in human MDA-MB-231 cells assessed as accumulation at S phase at 80 uM after 48 hrs by propidium iodide staining based FACS analysis (reference value: 42.22%); type: functional
MDA-MB-231 [9] = test: Induction of cell cycle arrest in human MDA-MB-231 cells assessed as accumulation at subG1 phase at 20 uM after 48 hrs by propidium iodide staining based FACS analysis (reference value: 1.69%); type: functional
MDA-MB-231 [10] = test: Induction of cell cycle arrest in human MDA-MB-231 cells assessed as accumulation at S phase at 20 uM after 48 hrs by propidium iodide staining based FACS analysis (reference value: 42.22%); type: functional
MDA-MB-231 [11] = test: Induction of cell cycle arrest in human MDA-MB-231 cells assessed as accumulation at G2/M phase at 40 uM after 48 hrs by propidium iodide staining based FACS analysis (reference value: 18.12%); type: functional
MDA-MB-231 [12] = test: Induction of cell cycle arrest in human MDA-MB-231 cells assessed as accumulation at G2/M phase at 80 uM after 48 hrs by propidium iodide staining based FACS analysis (reference value: 18.12%); type: functional
MDA-MB-231 [13] = test: Induction of cell cycle arrest in human MDA-MB-231 cells assessed as accumulation at G0/G1 phase at 80 uM after 48 hrs by propidium iodide staining based FACS analysis (reference value: 37.97%); type: functional
MDA-MB-231 [14] = test: Induction of cell cycle arrest in human MDA-MB-231 cells assessed as accumulation at G2/M phase at 20 uM after 48 hrs by propidium iodide staining based FACS analysis (reference value: 18.12%); type: functional
MDA-MB-231 [15] = test: Induction of cell cycle arrest in human MDA-MB-231 cells assessed as accumulation at subG1 phase at 40 uM after 48 hrs by propidium iodide staining based FACS analysis (reference value: 1.69%); type: functional
MDA-MB-231 [16] = test: Induction of cell cycle arrest in human MDA-MB-231 cells assessed as accumulation at G0/G1 phase at 20 uM after 48 hrs by propidium iodide staining based FACS analysis (reference value: 37.97%); type: functional
MDA-MB-231 [17] = test: Induction of cell cycle arrest in human MDA-MB-231 cells assessed as accumulation at G2/M phase after 48 hrs by propidium iodide staining based FACS analysis (reference value: 18.12%); type: functional

COc1ccc(CCNc2nccc(NC3CCN(S(C)(=O)=O)CC3)n2)cc1
IC50 (HepG2): 20 µM
IC50 (A549 [1]): 21.4 µM
IC50 (MDA-MB-231 [2]): 15.8 µM
IC50 (MCF7): 32.8 µM

CS(=O)(=O)N1CCC(Nc2ncc(Cl)c(NCc3ccccc3)n2)CC1
IC50 (HepG2): > 200 µM
IC50 (A549 [1]): 46.8 µM
IC50 (MDA-MB-231 [2]): 11.7 µM
IC50 (MCF7): 32.4 µM

COc1ccc(CCNc2nc(NC3CCN(S(C)(=O)=O)CC3)ncc2Cl)cc1
IC50 (HepG2): > 200 µM
IC50 (A549 [1]): > 200 µM
IC50 (MDA-MB-231 [2]): > 200 µM
IC50 (MCF7): > 200 µM

COc1ccc(CNc2ccnc(N3CCN(C)CC3)n2)cc1
IC50 (HepG2): > 200 µM
IC50 (A549 [1]): > 200 µM
IC50 (MDA-MB-231 [2]): > 200 µM
IC50 (MCF7): > 200 µM

COc1ccc(CNc2nccc(NC3CCN(S(C)(=O)=O)CC3)n2)cc1
IC50 (HepG2): 20.2 µM
Activity (MDA-MB-231 [3]): 1.26%
Ratio IC50 (A549 [4]): 2
IC50 (A549 [1]): 12.8 µM
IC50 (MDA-MB-231 [2]): 7.46 µM
Activity (MDA-MB-231 [5]): 29.91%
Ratio IC50 (MDA-MB-231 [6]): 2
Activity (MDA-MB-231 [7]): 32.55%
Activity (MDA-MB-231 [8]): 26.78%
Activity (MDA-MB-231 [9]): 1.09%
Activity (MDA-MB-231 [10]): 32.03%
Activity (MDA-MB-231 [11]): 36.51%
Activity (MDA-MB-231 [12]): 40.95%
IC50 (MCF7): 16.2 µM
Activity (MDA-MB-231 [13]): 31.01%
Activity (MDA-MB-231 [14]): 33.79%
Activity (MDA-MB-231 [15]): 1.03%
Activity (MDA-MB-231 [16]): 33.09%
Activity (MDA-MB-231 [17]): Dose-dependent effect

COc1cccc(Nc2ccnc(N3CCN(C)CC3)n2)c1
IC50 (HepG2): > 200 µM
IC50 (A549 [1]): > 200 µM
IC50 (MDA-MB-231 [2]): > 200 µM
IC50 (MCF7): > 200 µM

COc1cccc(Nc2nccc(NC3CCN(S(C)(=O)=O)CC3)n2)c1
IC50 (HepG2): 67.9 µM
IC50 (A549 [1]): > 200 µM
IC50 (MDA-MB-231 [2]): 109 µM
IC50 (MCF7): 72.1 µM

COc1cccc(Nc2ccnc(NC3CCN(S(C)(=O)=O)CC3)n2)c1
IC50 (HepG2): 86.6 µM
IC50 (A549 [1]): > 200 µM
IC50 (MDA-MB-231 [2]): 29.4 µM
IC50 (MCF7): 77.8 µM

CS(=O)(=O)N1CCC(Nc2ncc(Cl)c(Nc3ccccc3)n2)CC1
IC50 (HepG2): > 200 µM
IC50 (A549 [1]): > 200 µM
IC50 (MDA-MB-231 [2]): > 200 µM
IC50 (MCF7): > 200 µM

CS(=O)(=O)N1CCC(Nc2nccc(NCc3ccccc3)n2)CC1
IC50 (HepG2): 149 µM
IC50 (A549 [1]): 42.5 µM
IC50 (MDA-MB-231 [2]): 60.8 µM
IC50 (MCF7): 98.5 µM

COc1ccc(Nc2nc(NC3CCN(S(C)(=O)=O)CC3)ncc2Cl)cc1
IC50 (HepG2): > 200 µM
IC50 (A549 [1]): > 200 µM
IC50 (MDA-MB-231 [2]): > 200 µM
IC50 (MCF7): > 200 µM

O=c1[nH]cc(F)c(=O)[nH]1 [FLUOROURACIL]
IC50 (MDA-MB-231 [2]): 24.6 µM
IC50 (MCF7): 39.9 µM

COc1ccccc1CCNc1nccc(N2CCN(C)CC2)n1
IC50 (HepG2): > 200 µM
IC50 (A549 [1]): > 200 µM
IC50 (MDA-MB-231 [2]): > 200 µM
IC50 (MCF7): > 200 µM

COc1cccc(Nc2nc(NC3CCN(S(C)(=O)=O)CC3)ncc2Cl)c1
IC50 (HepG2): > 200 µM
IC50 (A549 [1]): > 200 µM
IC50 (MDA-MB-231 [2]): > 200 µM
IC50 (MCF7): > 200 µM

CS(=O)(=O)N1CCC(Nc2ccnc(Nc3ccc(Cl)cc3)n2)CC1
IC50 (HepG2): 92.6 µM
IC50 (A549 [1]): > 200 µM
IC50 (MDA-MB-231 [2]): 102 µM
IC50 (MCF7): > 200 µM

COc1ccc(Nc2nccc(N3CCN(C)CC3)n2)cc1
IC50 (HepG2): > 200 µM
IC50 (A549 [1]): > 200 µM
IC50 (MDA-MB-231 [2]): > 200 µM
IC50 (MCF7): > 200 µM

CN1CCN(c2ccnc(Nc3ccc(Cl)cc3)n2)CC1
IC50 (HepG2): > 200 µM
IC50 (A549 [1]): > 200 µM
IC50 (MDA-MB-231 [2]): > 200 µM
IC50 (MCF7): > 200 µM

CN1CCN(c2nccc(NCc3ccccc3)n2)CC1
IC50 (HepG2): > 200 µM
IC50 (A549 [1]): > 200 µM
IC50 (MDA-MB-231 [2]): > 200 µM
IC50 (MCF7): > 200 µM

CS(=O)(=O)N1CCC(Nc2nccc(Nc3ccc(Cl)cc3)n2)CC1
IC50 (HepG2): 78.6 µM
IC50 (A549 [1]): > 200 µM
IC50 (MDA-MB-231 [2]): > 200 µM
IC50 (MCF7): > 200 µM

COc1ccc(CNc2ccnc(NC3CCN(S(C)(=O)=O)CC3)n2)cc1
IC50 (HepG2): 51.7 µM
IC50 (A549 [1]): 51.6 µM
IC50 (MDA-MB-231 [2]): 33.7 µM
IC50 (MCF7): 57.2 µM

CS(=O)(=O)N1CCC(Nc2ncc(Cl)c(NCCc3ccccc3)n2)CC1
IC50 (HepG2): 123 µM
IC50 (A549 [1]): > 200 µM
IC50 (MDA-MB-231 [2]): > 200 µM
IC50 (MCF7): > 200 µM

CS(=O)(=O)N1CCC(Nc2ncc(Cl)c(NCCc3ccc(Cl)cc3)n2)CC1
IC50 (HepG2): > 200 µM
IC50 (A549 [1]): > 200 µM
IC50 (MDA-MB-231 [2]): > 200 µM
IC50 (MCF7): > 200 µM

CS(=O)(=O)N1CCC(Nc2ncc(Cl)c(Nc3ccc(Cl)cc3)n2)CC1
IC50 (HepG2): > 200 µM
IC50 (A549 [1]): > 200 µM
IC50 (MDA-MB-231 [2]): > 200 µM
IC50 (MCF7): > 200 µM

COc1ccc(Nc2nccc(NC3CCN(S(C)(=O)=O)CC3)n2)cc1
IC50 (HepG2): 86.2 µM
IC50 (A549 [1]): 91.7 µM
IC50 (MDA-MB-231 [2]): 57.7 µM
IC50 (MCF7): > 200 µM

COc1ccc(CNc2nc(NC3CCN(S(C)(=O)=O)CC3)ncc2Cl)cc1
IC50 (HepG2): > 200 µM
IC50 (A549 [1]): 60.9 µM
IC50 (MDA-MB-231 [2]): 34.1 µM
IC50 (MCF7): 64.8 µM
